Results taken from PubChem BioAssay AID624121 (Johns Hopkins Ion Channel Center, 2012).

Molecular target: Potassium channel subfamily K member 9 (Homo sapiens) (UniProt Q9NPC2)
Experiment: blockade of KCNK9 potassium currents – cell-based, manual electrophysiology, SAR follow-up (AID 624121)
Settings: HEK293 KCNK9 stable, whole-cell patch clamp current; at 1 µM; active compounds read high
Summary of the method: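 test system = inducible KCNK9-expressing HEK293 cell line | timing = induction 16–24 h pre-recording, 30 s ramp interval | evaluation = percent current inhibition at -20 mV versus current in 5 mM K+ bath | signal = whole-cell patch clamp current at -20 mV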

Sequence of Potassium channel subfamily K member 9 (Homo sapiens) (Q9NPC2 whole entry, looked up): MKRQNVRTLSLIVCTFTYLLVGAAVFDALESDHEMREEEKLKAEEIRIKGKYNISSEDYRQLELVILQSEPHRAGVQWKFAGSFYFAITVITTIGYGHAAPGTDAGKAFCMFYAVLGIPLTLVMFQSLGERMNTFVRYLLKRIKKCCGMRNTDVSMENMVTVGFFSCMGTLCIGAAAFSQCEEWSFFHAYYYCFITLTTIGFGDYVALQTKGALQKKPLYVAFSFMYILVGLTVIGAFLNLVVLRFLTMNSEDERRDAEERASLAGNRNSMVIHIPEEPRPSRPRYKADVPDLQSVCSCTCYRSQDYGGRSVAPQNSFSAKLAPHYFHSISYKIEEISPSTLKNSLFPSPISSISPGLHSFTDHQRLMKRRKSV

inhibition: 55.2%
Compound: C[C@@H]([C@@H]1CC2CC[C@H]1C2)n1c(-c2ccco2)n[nH]c1=S
